Reference: ChEMBL document CHEMBL3244044, “Synthesis and antitumor activity of halogen-substituted 4-(3,3-dimethyl-1-triazeno)quinolines” (J Med Chem, 1978)

Columns and labels:
Mus musculus [1] = assay: Toxicity in mouse P388 cells allografted mouse at 80 mg/kg, ip qd for 9 days; type: organism-based; design: dose 80 mg/kg, route intraperitoneal; details: in vivo, 216 h
How it was run: (§1)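 NCI protocol. Groups of five to ten mice were inoculated intraperitoneally with about 10^6 tumor cells. Drug was given ip once daily for 9 consecutive days, starting 24 h after tumor implantation, over a range of dose levels. Toxicity was read as the average body weight change at the end of drug treatment.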

Mus musculus [2] = assay: Toxicity in mouse B16 cells allografted mouse at 70 mg/kg, ip qd for 9 days; type: organism-based; design: dose 70 mg/kg, route intraperitoneal; details: in vivo, 216 h
How it was run: (§2)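 Mice bearing B16 melanoma, dosed ip once daily for 9 days from 24 h after tumor implantation. Toxicity is recorded as the average body weight change at the end of drug treatment.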

B16 [3] = assay: Antitumor activity against mouse B16 cells allografted mouse assessed as host survival at 116.7 mg/kg, ip qd for 9 days relative to control; type: functional; details: route intraperitoneal
How it was run: (§3)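 B16 melanoma-bearing mice given drug ip once daily for 9 days, starting 24 h after tumor implantation. Read-out is average survival in days, expressed as %T/C = (average survival of treated mice)/(average survival of control mice) × 100.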

Mus musculus [4] = assay: Toxicity in mouse L1210 cells allografted mouse at 90 mg/kg, ip qd for 9 days; type: organism-based; design: dose 90 mg/kg, route intraperitoneal; details: in vivo, 216 h; how it was run: as §1
Mus musculus [5] = assay: Toxicity in mouse P388 cells allografted mouse at 70 mg/kg, ip qd for 9 days; type: organism-based; design: dose 70 mg/kg, route intraperitoneal; details: in vivo, 216 h; how it was run: as §1
L1210 [6] = assay: Antitumor activity against mouse L1210 cells allografted mouse assessed as host survival at 90 mg/kg, ip qd for 9 days relative to control; type: functional; details: route intraperitoneal
How it was run: (§4)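 NCI protocol: groups of five to ten mice inoculated ip with approximately 10^6 P-388 or L1210 cells. Drug given over a range of dose levels starting 24 h after implantation, once daily for 9 consecutive days. Survival expressed as %T/C = (average survival of treated)/(average survival of control) × 100.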

P388 [7] = assay: Antitumor activity against mouse P388 cells allografted mouse assessed as host survival at 70 mg/kg, ip qd for 9 days relative to control; type: functional; details: route intraperitoneal; how it was run: as §4
B16 [8] = assay: Antitumor activity against mouse B16 cells allografted mouse assessed as host survival at 42 mg/kg, ip qd for 9 days relative to control; type: functional; details: route intraperitoneal; how it was run: as §3
L1210 [9] = assay: Antitumor activity against mouse L1210 cells allografted mouse assessed as host survival at 70 mg/kg, ip qd for 9 days relative to control; type: functional; details: route intraperitoneal; how it was run: as §4
Mus musculus [10] = assay: Toxicity in mouse L1210 cells allografted mouse at 80 mg/kg, ip qd for 9 days; type: organism-based; design: dose 80 mg/kg, route intraperitoneal; details: in vivo, 216 h; how it was run: as §1
Mus musculus [11] = assay: Toxicity in mouse L1210 cells allografted mouse at 70 mg/kg, ip qd for 9 days; type: organism-based; design: dose 70 mg/kg, route intraperitoneal; details: in vivo, 216 h
How it was run: (§5)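 Groups of five to ten mice were inoculated ip with about 10^6 L1210 cells and dosed once daily for 9 consecutive days beginning 24 h post-implantation. Toxicity was taken as the average body weight change at the end of drug treatment.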

B16 [12] = assay: Antitumor activity against mouse B16 cells allografted mouse assessed as host survival at 70 mg/kg, ip qd for 9 days relative to control; type: functional; details: route intraperitoneal; how it was run: as §3
Mus musculus [13] = assay: Toxicity in mouse P388 cells allografted mouse at 90 mg/kg, ip qd for 9 days; type: organism-based; design: dose 90 mg/kg, route intraperitoneal; details: in vivo, 216 h; how it was run: as §1
P388 [14] = assay: Antitumor activity against mouse P388 cells allografted mouse assessed as host survival at 90 mg/kg, ip qd for 9 days relative to control; type: functional; details: route intraperitoneal; how it was run: as §4
P388 [15] = assay: Antitumor activity against mouse P388 cells allografted mouse assessed as host survival at 80 mg/kg, ip qd for 9 days relative to control; type: functional; details: route intraperitoneal; how it was run: as §4
Mus musculus [16] = assay: Toxicity in mouse B16 cells allografted mouse at 116.7 mg/kg, ip qd for 9 days; type: organism-based; design: dose 116.7 mg/kg, route intraperitoneal; details: in vivo, 216 h; how it was run: as §2
Mus musculus [17] = assay: Toxicity in mouse B16 cells allografted mouse at 42 mg/kg, ip qd for 9 days; type: organism-based; design: dose 42 mg/kg, route intraperitoneal; details: in vivo, 216 h; how it was run: as §2
L1210 [18] = assay: Antitumor activity against mouse L1210 cells allografted mouse assessed as host survival at 80 mg/kg, ip qd for 9 days relative to control; type: functional; details: route intraperitoneal; how it was run: as §4
Mus musculus [19] = assay: Toxicity in mouse P388 cells allografted mouse at 30 mg/kg, ip qd for 9 days; type: organism-based; design: dose 30 mg/kg, route intraperitoneal; details: in vivo, 216 h; how it was run: as §1
Mus musculus [20] = assay: Toxicity in mouse P388 cells allografted mouse at 40 mg/kg, ip qd for 9 days; type: organism-based; design: dose 40 mg/kg, route intraperitoneal; details: in vivo, 216 h; how it was run: as §1
B16 [21] = assay: Antitumor activity against mouse B16 cells allografted mouse assessed as host survival at 66.7 mg/kg, ip qd for 9 days relative to control; type: functional; details: route intraperitoneal; how it was run: as §3
Mus musculus [22] = assay: Toxicity in mouse B16 cells allografted mouse at 66.7 mg/kg, ip qd for 9 days; type: organism-based; design: dose 66.7 mg/kg, route intraperitoneal; details: in vivo, 216 h; how it was run: as §2
B16 [23] = assay: Antitumor activity against mouse B16 cells allografted mouse assessed as host survival at 24 mg/kg, ip qd for 9 days relative to control; type: functional; details: route intraperitoneal; how it was run: as §3
P388 [24] = assay: Antitumor activity against mouse P388 cells allografted mouse assessed as host survival at 20 mg/kg, ip qd for 9 days relative to control; type: functional; details: route intraperitoneal; how it was run: as §4
Mus musculus [25] = assay: Toxicity in mouse B16 cells allografted mouse at 24 mg/kg, ip qd for 9 days; type: organism-based; design: dose 24 mg/kg, route intraperitoneal; details: in vivo, 216 h; how it was run: as §2
P388 [26] = assay: Antitumor activity against mouse P388 cells allografted mouse assessed as host survival at 30 mg/kg, ip qd for 9 days relative to control; type: functional; details: route intraperitoneal; how it was run: as §4
Mus musculus [27] = assay: Toxicity in mouse B16 cells allografted mouse at 40 mg/kg, ip qd for 9 days; type: organism-based; design: dose 40 mg/kg, route intraperitoneal; details: in vivo, 216 h; how it was run: as §2
Mus musculus [28] = assay: Toxicity in mouse L1210 cells allografted mouse at 40 mg/kg, ip qd for 9 days; type: organism-based; design: dose 40 mg/kg, route intraperitoneal; details: in vivo, 216 h; how it was run: as §5
Mus musculus [29] = assay: Toxicity in mouse L1210 cells allografted mouse at 30 mg/kg, ip qd for 9 days; type: organism-based; design: dose 30 mg/kg, route intraperitoneal; details: in vivo, 216 h; how it was run: as §5
L1210 [30] = assay: Antitumor activity against mouse L1210 cells allografted mouse assessed as host survival at 40 mg/kg, ip qd for 9 days relative to control; type: functional; details: route intraperitoneal; how it was run: as §4
B16 [31] = assay: Antitumor activity against mouse B16 cells allografted mouse assessed as host survival at 40 mg/kg, ip qd for 9 days relative to control; type: functional; details: route intraperitoneal; how it was run: as §3
Mus musculus [32] = assay: Toxicity in mouse P388 cells allografted mouse at 20 mg/kg, ip qd for 9 days; type: organism-based; design: dose 20 mg/kg, route intraperitoneal; details: in vivo, 216 h; how it was run: as §1
P388 [33] = assay: Antitumor activity against mouse P388 cells allografted mouse assessed as host survival at 50 mg/kg, ip qd for 9 days relative to control; type: functional; details: route intraperitoneal; how it was run: as §4
L1210 [34] = assay: Antitumor activity against mouse L1210 cells allografted mouse assessed as host survival at 30 mg/kg, ip qd for 9 days relative to control; type: functional; details: route intraperitoneal; how it was run: as §4
[35] = Binding affinity to synthetic melanin at 5.8 mg/100 mL after 15 mins by UV-spectroscopic analysis; type: physicochemical; details: 0.25 h
How it was run: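 Synthetic melanin was made from DL-Dopa with tyrosinase in 0.1 M phosphate pH 6.6 at 37 °C for 4 h. Melanin suspension (1.1 mg dry weight) was mixed with phosphate buffer (0.05 M, pH 6.4, 5% Me2SO), water, and 1 mL of drug solution (5.8 mg/100 mL). The mixture was shaken 15 min at room temperature and filtered. Unbound drug in the filtrate was measured by UV against a drug-free blank.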

P388 [36] = assay: Antitumor activity against mouse P388 cells allografted mouse assessed as host survival at 40 mg/kg, ip qd for 9 days relative to control; type: functional; details: route intraperitoneal; how it was run: as §4
Mus musculus [37] = assay: Toxicity in mouse P388 cells allografted mouse at 50 mg/kg, ip qd for 9 days; type: organism-based; design: dose 50 mg/kg, route intraperitoneal; details: in vivo, 216 h; how it was run: as §1
P388 [38] = assay: Antitumor activity against mouse P388 cells allografted mouse assessed as host survival at 60 mg/kg, ip qd for 9 days relative to control; type: functional; details: route intraperitoneal; how it was run: as §4
Mus musculus [39] = assay: Toxicity in mouse P388 cells allografted mouse at 60 mg/kg, ip qd for 9 days; type: organism-based; design: dose 60 mg/kg, route intraperitoneal; details: in vivo, 216 h; how it was run: as §1

Compound | Activity (Mus musculus [1]) | Activity (Mus musculus [4]) | T/C (L1210 [6]) | T/C (L1210 [9]) | Activity (Mus musculus [10]) | Activity (Mus musculus [11]) | T/C (P388 [15]) | T/C (L1210 [18]) | Activity (Mus musculus [20]) | T/C (P388 [24]) | T/C (P388 [26]) | Activity (Mus musculus [28]) | Activity (Mus musculus [29]) | T/C (L1210 [30]) | Activity (Mus musculus [32]) | T/C (P388 [33]) | T/C (L1210 [34]) | Activity [35] | T/C (P388 [36]) | Activity (Mus musculus [37]) | also measured
CN(C)/N=N\c1ccnc2c(I)cccc12 | -2.4% | -7% | 139% | 127% | -6.9% | 7.7% | 120% | 129% | – | – | – | – | – | – | – | – | – | – | – | – | Activity (Mus musculus [2]): -1.5%; Survival (B16 [3]): 19.3 days; T/C (B16 [3]): 92%; Activity (Mus musculus [5]): 8.2%; T/C (P388 [7]): 120%; Survival (B16 [8]): 20 days; T/C (B16 [8]): 97%; Survival (B16 [12]): 20.8 days; T/C (B16 [12]): 99%; Activity (Mus musculus [13]): -1.6%; T/C (P388 [14]): 116%; Activity (Mus musculus [16]): -4.6%; Activity (Mus musculus [17]): -1.3%
CN(C)/N=N\c1ccnc2c(Br)cccc12 | – | – | – | – | – | – | – | – | -3.3% | 109% | 113% | -5.9% | 6.1% | 144% | 16% | 117% | 137% | 48.1% | 125% | -5% | Activity (Mus musculus [19]): 4.8%; Survival (B16 [21]): 21.3 days; T/C (B16 [21]): 101%; Activity (Mus musculus [22]): -3.7%; Survival (B16 [23]): 20.3 days; T/C (B16 [23]): 97%; Activity (Mus musculus [25]): -1.1%; Activity (Mus musculus [27]): -3%; Survival (B16 [31]): 19 days; T/C (B16 [31]): 90%
CN(C)/N=N\c1ccnc2ccc(I)cc12 | 7.1% | -6.4% | 158% | 148% | -8.2% | -23.8% | 123% | 160% | 10.5% | – | – | – | – | – | – | – | – | 60.6% | 117% | – | T/C (P388 [38]): 133%; Activity (Mus musculus [39]): 2.6%
CN(C)/N=N\c1ccnc2ccc(Br)cc12 | – | – | – | – | – | – | – | – | -3.5% | 123% | 127% | -5.8% | -1% | 154% | 18% | 131% | 150% | 55.3% | 111% | -8.9% | –
